Source: paper PMC4607046 (Journal of the American Chemical Society, 2015)
In brackets after ≈: the same amount, converted by molar mass.

Tests used:
S. aureus ATCC 29213 = assay: MIC, in vitro antibacterial activity; assay type: cell-based, Staphylococcus aureus
S. aureus NRS128 = assay: MIC, in vitro antibacterial activity; assay type: cell-based; settings: Staphylococcus aureus, MSSA|NRS128
S. aureus NRS70 = assay: MIC, in vitro antibacterial activity; assay type: cell-based; settings: Staphylococcus aureus, MRSA|NRS70
S. aureus NRS123 = assay: MIC, in vitro antibacterial activity; assay type: cell-based; settings: Staphylococcus aureus, MRSA|NRS123
S. aureus NRS100 = assay: MIC, in vitro antibacterial activity; assay type: cell-based; settings: Staphylococcus aureus, MRSA|NRS100
S. aureus NRS119 = assay: MIC, in vitro antibacterial activity; assay type: cell-based; settings: Staphylococcus aureus, MRSA|NRS119
S. aureus NRS120 = assay: MIC, in vitro antibacterial activity; assay type: cell-based; settings: Staphylococcus aureus, MRSA|NRS120
S. aureus VRS1 = assay: MIC, in vitro antibacterial activity; assay type: cell-based; settings: Staphylococcus aureus, MRSA
S. aureus VRS2 = assay: MIC, in vitro antibacterial activity; assay type: cell-based; settings: Staphylococcus aureus, MRSA
[1] = system: S. epidermidis ATCC 35547; assay: MIC, in vitro antibacterial activity; assay type: cell-based; settings: Staphylococcus epidermidis, ATCC35547
[2] = system: PBP1 (pbpA antisense, MRSA COL); assay: Antisense sensitization, pbpA antisense in MRSA COL; assay type: cell-based, S. aureus; settings: xylose induction
[3] = system: PBP2a (pbp2a antisense, MRSA COL); assay: Antisense sensitization, pbp2a antisense in MRSA COL; assay type: cell-based, S. aureus; settings: xylose induction
HepG2 cells = assay: XTT cell proliferation assay; assay type: cell-based; settings: Homo sapiens, HepG2, read-out: IC50, XTT cell proliferation assay
[4] = Glutathione adduct formation; assay type: in vitro ADME
[5] = Hemolysis of red blood cells; assay type: cell-based
[6] = Stability in mouse plasma; assay type: in vitro ADME
[7] = Metabolic stability in rat S9; assay type: in vitro ADME; settings: liver S9
[8] = Metabolic stability in human S9; assay type: in vitro ADME; settings: liver S9
Water solubility = assay type: physicochemical
How it was run: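 Test compound tested as its sodium salt, dissolved in water.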

[9] = Pharmacokinetics after single iv or po dose; assay type: in vivo, mice
[10] = system: S. aureus ATCC 29213 cell-wall biosynthesis; assay: Macromolecular synthesis assay, cell wall; assay type: cell-based, Staphylococcus aureus; settings: 2 at 0.5 MIC
How it was run: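 Logarithmic-phase S. aureus ATCC 29213 was treated with test compound at 1/2 MIC. Peptidoglycan synthesis was followed as D-[2,3-3H]-alanine incorporation into cell wall, with fosfomycin (16 μg/mL) as control. Maximum inhibition was taken at 120 min.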

[11] = system: S. aureus ATCC 29213 DNA synthesis; assay: Macromolecular synthesis assay, DNA; assay type: cell-based, Staphylococcus aureus; settings: 0.5 MIC
How it was run: (§1)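 Logarithmic-phase S. aureus ATCC 29213 was exposed to test compound at 1/2 MIC, and incorporation of radiolabeled precursors was monitored: [methyl-3H]-thymidine (DNA), [5,6-3H]-uridine (RNA) and L-[4,5-3H]-leucine (protein). Controls were ciprofloxacin 0.5 μg/mL (DNA), rifampicin 8 ng/mL (RNA) and tetracycline 31 ng/mL (protein). Maximum inhibition was taken at 80 min for DNA and at 120 min for RNA and protein.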

[12] = system: S. aureus ATCC 29213 RNA synthesis; assay: Macromolecular synthesis assay, RNA; assay type: cell-based, Staphylococcus aureus; settings: 0.5 MIC
How it was run: as §1

[13] = system: S. aureus ATCC 29213 protein synthesis; assay: Macromolecular synthesis assay, protein; assay type: cell-based, Staphylococcus aureus; settings: 0.5 MIC
How it was run: as §1

T7 transcription = assay: In vitro transcription assay, T7 transcription kit; assay type: biochemical
[14] = system: E. coli S30 extract translation; assay type: biochemical; settings: β-galactosidase assay system
PBP2a = PBP2a (Staphylococcus aureus, UniProt P07944); assay: Bocillin FL competition assay, purified recombinant PBP2a; assay type: binding, S. aureus
Sequence of PBP2a (P07944 whole entry): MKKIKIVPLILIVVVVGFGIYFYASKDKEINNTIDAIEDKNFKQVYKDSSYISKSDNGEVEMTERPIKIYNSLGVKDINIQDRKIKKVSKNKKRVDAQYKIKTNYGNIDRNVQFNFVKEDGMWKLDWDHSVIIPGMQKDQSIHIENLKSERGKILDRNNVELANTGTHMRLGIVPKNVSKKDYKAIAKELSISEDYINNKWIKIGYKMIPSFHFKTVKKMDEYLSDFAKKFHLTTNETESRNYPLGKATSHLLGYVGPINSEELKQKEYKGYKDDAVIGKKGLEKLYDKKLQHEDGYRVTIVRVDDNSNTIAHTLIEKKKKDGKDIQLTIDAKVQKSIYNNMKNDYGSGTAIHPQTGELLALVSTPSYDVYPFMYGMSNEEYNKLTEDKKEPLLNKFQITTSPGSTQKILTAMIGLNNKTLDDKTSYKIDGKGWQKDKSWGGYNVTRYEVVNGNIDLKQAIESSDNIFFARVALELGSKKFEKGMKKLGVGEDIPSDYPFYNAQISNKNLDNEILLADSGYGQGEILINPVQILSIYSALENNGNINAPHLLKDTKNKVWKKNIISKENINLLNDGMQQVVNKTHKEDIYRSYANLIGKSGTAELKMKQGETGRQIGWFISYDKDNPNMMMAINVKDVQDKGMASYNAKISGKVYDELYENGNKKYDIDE
How it was run: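 Recombinant purified PBP2a (1 μM) was labeled with fluorescent Bocillin FL (20 μM) in the presence of increasing amounts of test compound (μg/mL). Competition was read as loss of fluorescence labeling of the active site, and an apparent IC50 was derived.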

PBP2a allosteric site = PBP2a allosteric site (Staphylococcus aureus, UniProt P07944); assay: Intrinsic fluorescence quenching of oxacillin-acylated PBP2a; assay type: binding, S. aureus
Sequence of PBP2a allosteric site (P07944 whole entry): as above
How it was run: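 PBP2a intrinsic fluorescence was excited at 280 nm and emission spectra were scanned while test compound was titrated to the final concentrations shown. Kd came from nonlinear regression of the change in maximum fluorescence intensity, averaged over three experiments.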

E. faecium = assay: MIC, ESKAPE panel; assay type: cell-based, Enterococcus faecium
[15] = system: Gram-negative bacteria of our panel; assay: Antibacterial activity, E. coli and ESKAPE panel; assay type: cell-based; settings: Gram-negative bacteria of the E. coli/ESKAPE panel
[16] = Staphylococcus aureus, ATCC29213|MSSA
[17] = experiment with meropenem control

For `Cc1onc(-c2ccccc2)c1C(=O)N[C@@H]1C(=O)N2[C@@H]1SC(C)(C)[C@@H]2C(=O)O` [oxacillin], the MIC (S. aureus ATCC 29213; [16]) was 0.25 µg/mL (≈ 0.623 µM), the MIC (S. aureus NRS128) was 0.5 µg/mL (≈ 1.25 µM) and the MIC (S. aureus NRS70) was 32 µg/mL (≈ 79.7 µM). It also gave an MIC (S. aureus NRS123) of 32 µg/mL (≈ 79.7 µM), an MIC (S. aureus NRS100) of 512 µg/mL (≈ 1280 µM) and an MIC (S. aureus NRS119) of 512 µg/mL (≈ 1280 µM). The MIC (S. aureus NRS120) was 512 µg/mL (≈ 1280 µM), the MIC (S. aureus VRS1) was 512 µg/mL (≈ 1280 µM) and the MIC (S. aureus VRS2) was 256 µg/mL (≈ 638 µM). For the same molecule, the MIC [1] was 128 µg/mL (≈ 319 µM).

For `C[C@@H](O)[C@H]1C(=O)N2C(C(=O)O)=C(SCCN=CN)C[C@H]12` [imipenem], the “sensitization on attenuation of PBP1 expression” value [2] was “sensitized the strain” and the “sensitization on attenuation of PBP2a expression” value [3] was “sensitized the strain”.

Molecule `N#Cc1ccc(/C=C/c2nc3ccccc3c(=O)n2-c2cccc(C(=O)O)c2)cc1` [compound 2, (E)-3-(3-carboxyphenyl)-2-(4-cyanostyryl)quinazolin-4(3H)-one] has an MIC (S. aureus ATCC 29213; [16]) of 2 µg/mL (≈ 5.08 µM), an MIC (S. aureus NRS128) of 4 µg/mL (≈ 10.2 µM) and an MIC (S. aureus NRS70) of 2 µg/mL (≈ 5.08 µM). The MIC (S. aureus NRS123) was 2 µg/mL (≈ 5.08 µM), the MIC (S. aureus NRS100) was 16 µg/mL (≈ 40.7 µM) and the MIC (S. aureus NRS119) was 8 µg/mL (≈ 20.3 µM). The MIC (S. aureus NRS120) was 8 µg/mL (≈ 20.3 µM), the MIC (S. aureus VRS1) was 16 µg/mL (≈ 40.7 µM) and the MIC (S. aureus VRS2) was 2 µg/mL (≈ 5.08 µM). The MIC [1] was 1 µg/mL (≈ 2.54 µM), the IC50 (HepG2 cells) was 63 ± 1 µg/mL (≈ 160 µM) and the alkylating agent (Alkylating agent test) was “not an alkylating agent”. The glutathione adduct formation [4] was “did not form glutathione adducts”, the hemolysis at 50 μg/mL [5] was under 1% and the “half-life in mouse plasma” value [6] was 141 h. It also gave a remaining at 1 h [7] of 100%, a remaining at 1 h [8] of 100% and a solubility (Water solubility) of 8000 µg/mL (≈ 20300 µM). For the same molecule, the maximum concentration ([9]; mice, single 10 mg/kg oral (po) dose) was 1.29 µg/mL, the “time plasma levels sustained above MIC” value ([9]; mouse, in vivo, iv, 10 mg/kg) was 2 h and the clearance ([9]; mouse, plasma, iv, 10 mg/kg) was 6.87 mL/min/kg. For the same molecule, the half-life ([9]; mouse, plasma, iv, 10 mg/kg) was over 20 h, the half-life ([9]; mouse, plasma, po, 10 mg/kg) was over 20 h and the “inhibition of cell-wall biosynthesis (D-[2,3-3H]-alanine incorporation)” value (“inhibition of cell-wall biosynthesis” below) ([10]; experiment with fosfomycin control, fosfomycin 16 μg/mL, 120 min) was 51 ± 12%. The “inhibition of cell-wall biosynthesis” value [10, 17] was 61 ± 4%, the “effect on replication (DNA synthesis, [methyl-3H]-thymidine incorporation)” value [11] was “did not significantly affect” and the “effect on transcription (RNA synthesis, [5,6-3H]-uridine incorporation)” value [12] was “did not significantly affect”. For the same molecule, the “effect on translation (protein synthesis, L-[4,5-3H]-leucine incorporation)” value [13] was “did not significantly affect”, the “inhibition of in vitro transcription” value (T7 transcription) was “did not show inhibition” and the “inhibition of in vitro translation” value [14] was “did not show inhibition”. For the same molecule, the IC50 (PBP2a) was 356 µM, the “sensitization on attenuation of PBP1 expression” value [2] was “sensitized the strain” and the “sensitization on attenuation of PBP2a expression” value [3] was “sensitized the strain”. For the same molecule, the Kd (PBP2a allosteric site) was 17.5 µM.

Work on `CN[C@H](CC(C)C)C(=O)N[C@H]1C(=O)N[C@@H](CC(N)=O)C(=O)N[C@H]2C(=O)N[C@H]3C(=O)N[C@H](C(=O)N[C@H](C(=O)O)c4cc(O)cc(O)c4-c4cc3ccc4O)[C@H](O)c3ccc(c(Cl)c3)Oc3cc2cc(c3O[C@@H]2O[C@H](CO)[C@@H](O)[C@H](O)[C@H]2O[C@H]2C[C@](C)(N)[C@H](O)[C@H](C)O2)Oc2ccc(cc2Cl)[C@H]1O` [vancomycin] yielded an MIC (S. aureus ATCC 29213; [16]) of 1 µg/mL (≈ 0.69 µM), an MIC (S. aureus NRS128) of 1 µg/mL (≈ 0.69 µM) and an MIC (S. aureus NRS70) of 1 µg/mL (≈ 0.69 µM). The MIC (S. aureus NRS123) was 1 µg/mL (≈ 0.69 µM), the MIC (S. aureus NRS100) was 2 µg/mL (≈ 1.38 µM) and the MIC (S. aureus NRS119) was 2 µg/mL (≈ 1.38 µM). It also gave an MIC (S. aureus NRS120) of 2 µg/mL (≈ 1.38 µM), an MIC (S. aureus VRS1) of 512 µg/mL (≈ 353 µM) and an MIC (S. aureus VRS2) of 64 µg/mL (≈ 44.2 µM). For the same molecule, the MIC [1] was 16 µg/mL (≈ 11 µM).

In the case of `CC(=O)NC[C@H]1CN(c2ccc(N3CCOCC3)c(F)c2)C(=O)O1` [linezolid], the MIC (S. aureus ATCC 29213; [16]) is reported as 4 µg/mL (≈ 11.9 µM), the MIC (S. aureus NRS128) is reported as 1 µg/mL (≈ 2.96 µM) and the MIC (S. aureus NRS70) is reported as 1 µg/mL (≈ 2.96 µM). The MIC (S. aureus NRS123) was 2 µg/mL (≈ 5.93 µM), the MIC (S. aureus NRS100) was 2 µg/mL (≈ 5.93 µM) and the MIC (S. aureus NRS119) was 32 µg/mL (≈ 94.9 µM). It also gave an MIC (S. aureus NRS120) of 32 µg/mL (≈ 94.9 µM), an MIC (S. aureus VRS1) of 2 µg/mL (≈ 5.93 µM) and an MIC (S. aureus VRS2) of 2 µg/mL (≈ 5.93 µM). For the same molecule, the MIC [1] was 1 µg/mL (≈ 2.96 µM).

In the case of `C[C@@H](O)[C@H]1C(=O)N2C(C(=O)O)=C(S[C@@H]3CN[C@H](C(=O)N(C)C)C3)[C@H](C)[C@H]12` [meropenem, reference compound], the “inhibition of cell-wall biosynthesis” value [10, 17] is reported as 64 ± 2%.

In the case of `CCO/N=C(\C(=O)N[C@@H]1C(=O)N2C(C(=O)[O-])=C(Sc3nc(-c4cc[n+](C)cc4)cs3)CS[C@H]12)c1nsc(N)n1` [ceftaroline], the “sensitization on attenuation of PBP1 expression” value [2] is reported as “sensitized the strain” and the “sensitization on attenuation of PBP2a expression” value [3] is reported as “sensitized the strain”.

With `N#Cc1ccc(/C=C/c2nc3ccccc3c(=O)n2-c2cccc(C(=O)O)c2)cc1` [compound 1] the MIC (S. aureus ATCC 29213; S. aureus ATCC 29213, quality control MSSA strain) was 2 µg/mL (≈ 5.08 µM), the MIC (E. faecium) was 16 µg/mL (≈ 40.7 µM) and the “activity against Gram-negative bacteria” value [15] was “did not have activity”.
